According to article PMC5987874 (The Journal of General Physiology, 2018):
Positions count from the first letter of the chain named. Read-outs that look alike come from different tables or passages of the source.

How the values were obtained:
human Hv1 E119A-H193A = biological target: T1, human Hv1 E119A-H193A (Homo sapiens, UniProt Q96D96, E119A/H193A); assay: Whole-cell voltage clamp, Zn^2+ modulation of GAQ gating; format: cell-based
T1 sequence (Q96D96 1-273 E119A/H193A): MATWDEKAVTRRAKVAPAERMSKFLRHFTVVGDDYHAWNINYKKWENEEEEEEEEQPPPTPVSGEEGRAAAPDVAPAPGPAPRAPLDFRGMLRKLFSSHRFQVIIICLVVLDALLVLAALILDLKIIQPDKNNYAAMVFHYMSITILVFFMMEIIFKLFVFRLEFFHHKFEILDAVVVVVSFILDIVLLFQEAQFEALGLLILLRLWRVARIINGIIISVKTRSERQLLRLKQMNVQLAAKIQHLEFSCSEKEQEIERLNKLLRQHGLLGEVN
Method in brief: (§1)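 Whole-cell patch clamp at ~21°C. Pipette and bath (mM): ~80 TMA-MeSO3, 100 Bis-Tris, 8 HCl, pH 6.5, 310–320 mOsm. ZnCl2 was diluted into bath solution and applied by gravity superfusion, at least 2 min per change. Test step voltage was set per construct from its V0.5. G_STEP = end-of-step current/(V−V_REV). Effect = 1 − G_Zn/G_control, fitted to the Hill equation. IC50 and nH are means ± SEM from separate cells. ΔpIC50 was tested by unpaired t test, P<0.05.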

human Hv1 D123H-H193A = biological target: T2, human Hv1 D123H-H193A (Homo sapiens, UniProt Q96D96, D123H/H193A); assay: as above; format: cell-based
T2 sequence (Q96D96 1-273 D123H/H193A): T1 sequence (Q96D96 1-273 E119A/H193A) with A119E, D123H
Method in brief: as §1

[1] = biological target: T3, human Hv1 E153A (E^2.53A) (Homo sapiens, UniProt Q96D96, E153A); assay: as above; format: cell-based
T3 sequence (Q96D96 1-273 E153A): T1 sequence (Q96D96 1-273 E119A/H193A) with A119E, E153A, A193H
Method in brief: as §1

human Hv1 D185H-H193A = biological target: T4, human Hv1 D185H-H193A (Homo sapiens, UniProt Q96D96, D185H/H193A); assay: as above; format: cell-based
T4 sequence (Q96D96 1-273 D185H/H193A): T1 sequence (Q96D96 1-273 E119A/H193A) with A119E, D185H
Method in brief: as §1

[2] = biological target: T5, human Hv1 H193A (H^3.71A) (Homo sapiens, UniProt Q96D96, H193A); conditions: ref Ramsey et al., 2006; cited from earlier work
T5 sequence (Q96D96 1-273 H193A): T1 sequence (Q96D96 1-273 E119A/H193A) with A119E

[3] = biological target: T5, human Hv1 H193A (H^3.71A); assay: Whole-cell voltage clamp, Zn^2+ modulation of GAQ gating; format: cell-based
Method in brief: as §1

[4] = biological target: T6, human Hv1 E196H (E^4.38H) (Homo sapiens, UniProt Q96D96, E196H); assay: as above; format: cell-based
T6 sequence (Q96D96 1-273 E196H): T1 sequence (Q96D96 1-273 E119A/H193A) with A119E, A193H, E196H
Method in brief: as §1

[5] = VSTEP 100 mV, calculated as log (IC50)
[6] = VSTEP 80 mV, calculated as log (IC50)
[7] = read-out: Mean IC50 @ VSTEP, VSTEP 80 mV, pH 6.5, mean of fits in separate cells

Mean ΔpIC50 = (pIC50_1 - pIC50_2) (human Hv1 E119A-H193A; E119A-H193A vs E119A): −1.60 | Mean ΔpIC50 = (pIC50_1 - pIC50_2) (human Hv1 E119A-H193A; E119A-H193A vs H193A): −0.5 | nH, fit of the mean data to a Hill function (human Hv1 E119A-H193A; Fig. 4A): 0.8 | Hill value (human Hv1 E119A-H193A; VSTEP 100 mV): 0.78 | pIC50 (human Hv1 E119A-H193A; [5]): −3.56 | IC50 (human Hv1 E119A-H193A; read-out: IC50, fit of the mean data to a Hill function, Fig. 4A): 274 µM | Mean ΔpIC50 = (pIC50_1 - pIC50_2) (human Hv1 D123H-H193A; D123H-H193A vs H193A): 0.47 | nH, fit of the mean data to a Hill function (human Hv1 D123H-H193A; Fig. 4B): 0.9 | Hill value (human Hv1 D123H-H193A; VSTEP 80 mV): 1.06 | pIC50 (human Hv1 D123H-H193A; [6]): −4.54 | IC50 (human Hv1 D123H-H193A; read-out: IC50, fit of the mean data to a Hill function, Fig. 4B): 28.6 µM | IC50 (human Hv1 D123H-H193A; [7]): 36 µM | Mean ΔpIC50 = (pIC50_1 - pIC50_2) ([1]; E153A vs WT): −1.29 | Hill value ([1]; VSTEP 40 mV): 0.87 | pIC50 ([1]; VSTEP 40 mV, calculated as log (IC50)): −3.77 | IC50 ([1]; read-out: Mean IC50 @ VSTEP, VSTEP 40 mV, pH 6.5, mean of fits in separate cells): 241 µM | Mean ΔpIC50 = (pIC50_1 - pIC50_2) (human Hv1 D185H-H193A; D185H-H193A vs D185H): −0.84 | Mean ΔpIC50 = (pIC50_1 - pIC50_2) (human Hv1 D185H-H193A; D185H-H193A vs H193A): 0.52 | nH, fit of the mean data to a Hill function (human Hv1 D185H-H193A; Fig. 4D): 0.6 | Hill value (human Hv1 D185H-H193A; VSTEP 80 mV): 0.60 | pIC50 (human Hv1 D185H-H193A; [6]): −4.54 | IC50 (human Hv1 D185H-H193A; read-out: IC50, fit of the mean data to a Hill function, Fig. 4D): 26.7 µM | IC50 (human Hv1 D185H-H193A; [7]): 37.9 µM | nH, fit of the mean data to a Hill function ([3]; Fig. 2C): 1.0 | Mean ΔpIC50 = (pIC50_1 - pIC50_2) ([3]; H193A vs WT): −1.37 | Hill value ([3]; VSTEP 100 mV): 1.04 | pIC50 [3, 5]: −4.06 | IC50 ([3]; read-out: IC50, fit of the mean data to a Hill function, Fig. 2C): 82.2 µM | Mean ΔpIC50 = (pIC50_1 - pIC50_2) ([4]; E196H vs WT): −0.43 | Hill value ([4]; VSTEP 100 mV): 0.63 | pIC50 [4, 5]: −4.63
SMILES: [Cl-].[Cl-].[Zn+2] [Zn^2+, ZnCl2]
decrease of Zn^2+ potency by single mutation [2]: 10- to 30 fold
